In the library only some 3.1% were active in any assay of this set; here they are far more common.
UHRF1 binding: UHRF1 methyl-DNA binding inhibition; AID 687016; UHRF1 binding to methylated oligo, TR-FRET; Q96T88; inhibition, % at 4.4 µM; 370,000 compounds, 0.75% hits; in the data active = inhibition above about 21%;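 note: UHRF1 SRA domain binding a hemimethylated CpG hairpin DNA probe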
LEDGF integ inh: blocks HIV-1 LEDGF/p75-dependent DNA integration; inhibition, % at 3.7 µM; TR-FRET IN-LEDGF/p75 DNA integration, Eu/Cy5; 370,000 compounds, 0.64% hits;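 active = inhibition above the screen-wide mean plus 3 SD, cut at about 13% in these data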;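 note: signal is the Cy5 over europium emission ratio at 671 and 618 nm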
PRMT1 inh: inhibitors of human PRMT1 | Q99873 | recombinant PRMT1, activity-based probe fluorescence polarization | inhibition, % at 2.79 µM | 370,000 compounds, 1.3% hits | AID 652257;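 active = inhibition above about 21% made by adding two undisclosed values, limit read from the data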
Target sequence (Q99873 whole entry, looked up): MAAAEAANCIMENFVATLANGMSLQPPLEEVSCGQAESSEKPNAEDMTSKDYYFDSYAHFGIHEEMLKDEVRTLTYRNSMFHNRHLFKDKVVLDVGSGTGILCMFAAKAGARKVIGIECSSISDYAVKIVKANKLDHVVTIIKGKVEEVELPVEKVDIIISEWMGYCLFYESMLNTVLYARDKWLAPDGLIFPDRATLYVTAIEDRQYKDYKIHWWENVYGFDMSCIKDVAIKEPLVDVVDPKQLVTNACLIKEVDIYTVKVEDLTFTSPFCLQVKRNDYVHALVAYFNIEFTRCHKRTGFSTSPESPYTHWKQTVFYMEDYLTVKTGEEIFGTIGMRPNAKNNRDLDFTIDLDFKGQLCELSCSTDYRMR
RBBP9 inh: inhibitors of human serine hydrolase RBBP9 | O75884 | AID 1515 | 220,000 compounds, 0.2% hits | recombinant RBBP9, FP-Rh probe fluorescence polarization | inhibition, % at 7.94 µM;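 active = inhibition above the campaign mean of all tested compounds plus 3 SD, cut at about 14% in these data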
Target sequence (O75884 whole entry, looked up): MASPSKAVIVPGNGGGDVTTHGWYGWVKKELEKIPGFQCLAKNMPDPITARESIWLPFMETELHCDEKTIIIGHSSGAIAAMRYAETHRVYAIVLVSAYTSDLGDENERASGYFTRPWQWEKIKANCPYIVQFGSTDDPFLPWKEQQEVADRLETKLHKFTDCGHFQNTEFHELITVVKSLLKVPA
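system = RBBP9 protein | input = RBBP9 at 2.5 µM in dispensed solution, before mixing | measured by = fluorescence polarization (mP), excitation 525 nm, emission 598 nm | incubation = enzyme-compound preincubation 30 min, then probe labeling 45 min, 25 °C | buffer or medium = Tris-NaCl-Pluronic buffer, pH 8.0 | compound = single dose 7.94 µM | also added = FP-Rh probe, 375 nM dispensing solution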
ABHD5 PLIN5 PPI: blocks binding of human ABHD5 to perilipin-5; Q00G26+Q8WTS1; Split G. princeps luciferase complementation, luminescence, 4 h; inhibition, % at 4 µM; 360,000 compounds, 0.78% hits; AID 602281;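 active = inhibition above the mean inhibition across every tested compound plus 3 SD, cut at about 22% in these data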
MBD2 DNA inh: blocks human MBD2 binding to methylated DNA | AID 686964 | TR-FRET, MBD2 binding to methylated oligonucleotide | inhibition, % at 4.4 µM | 370,000 compounds, 0.31% hits | Q9UBB5; in the data active = inhibition above about 13%
Of the large screens only hits and unclear results are named; the others gave an inactive call.

COC(=O)c1ccc2nc(-c3cccc(Cl)c3)c(Cc3cccc(Cl)c3)n2c1	UHRF1 binding 23.1 (no result: RBBP9 inh)
CN(C)C1=NCC(CSC(=N)N)S1 (configuration not stated)	PRMT1 inh 25
COc1ccc(C(=O)OCC(=O)N2CCCCC2)cc1[N+](=O)[O-]	none
CCc1cc(Cn2nc(-c3ccccc3)cc2C(=O)O)on1	UHRF1 binding 79.6 (no result: RBBP9 inh)
O=C(OCCN1CCN(C2CN(Cc3cn(Cc4ccc([N+](=O)[O-])cc4)nn3)S(=O)(=O)C2)CC1)c1cc2ccccc2o1 (configuration not stated)	none (no result: RBBP9 inh, ABHD5 PLIN5 PPI)
Clc1ccc(Nc2ccc(NCc3ccccc3)nn2)cc1	none
Cc1c(NC(=O)CN2CCN(c3ccc(O)cc3)CC2)c(=O)n(-c2ccccc2)n1C	PRMT1 inh 23
c1ccc(C[n+]2csc3ccccc32)cc1	PRMT1 inh 84
COc1cccc(C(=O)Oc2c(Br)cc(Br)cc2/C=N/NC(=O)c2cc(C)[nH]n2)c1	UHRF1 binding 31
CC(=O)NC(=S)c1c(N)n(Cc2ccccc2)c(=O)n(C)c1=O	none (no result: UHRF1 binding, LEDGF integ inh, PRMT1 inh, ABHD5 PLIN5 PPI, MBD2 DNA inh)
Cc1ccccc1N1CCN(C(=O)COc2cc(=O)n(C)c3ccccc23)CC1	none (no result: RBBP9 inh, ABHD5 PLIN5 PPI)
CCCC1(c2ccccc2)NC(=O)N(CC(=O)Nc2cc(C)on2)C1=O (configuration not stated)	none
COC(=O)C1=C(O)/C(=C\c2ccc(CNC(=O)C(=O)Nc3ccc(C)cc3)o2)N=C1C	none
CCCCNC(=O)CC1SC(=NCC)N(CC)C1=O (configuration not stated)	none
S=c1[nH]nc(-c2cc(-c3ccccc3)n[nH]2)n1/N=C/C(Br)=C/c1ccccc1	ABHD5 PLIN5 PPI 26.1
O=C(c1cccc(C(=O)N2CCN(c3ncccn3)CC2)c1)N1CCN(c2ncccn2)CC1	none
COC(=O)[C@]1(CNC(=O)C(C)(C)C)CC(=O)N(Cc2ccc(Cl)cc2)[C@@H]1c1ccc(OC)cc1	UHRF1 binding 45 (no result: RBBP9 inh, ABHD5 PLIN5 PPI)
COc1ccc(N(CC(=O)NC2CC3CCC2C3)S(=O)(=O)c2ccc(C)cc2)cc1Cl (configuration not stated)	UHRF1 binding 22 (no result: RBBP9 inh)
Cc1ccccc1CNC(=O)C1C2C=CC3(CN(Cc4ccccc4)C(=O)C13)O2 (configuration not stated)	none (no result: RBBP9 inh, ABHD5 PLIN5 PPI)
Nc1[nH]c(C(=O)c2ccc(Br)cc2)c(-c2ccc(Cl)cc2)c1C(=O)NCCc1c[nH]c2ccccc12	none (no result: RBBP9 inh, ABHD5 PLIN5 PPI)
COc1cccc(CNC(=O)[C@H]2CCCN2C(=O)[C@H]2CCCN2C(=O)c2cccs2)c1	none (no result: RBBP9 inh, ABHD5 PLIN5 PPI)
COC(=O)[C@]12C[C@H](CC(=O)N3CCC(c4ccccc4)CC3)C(=O)N(CCc3ccc(OC)c(OC)c3)C1=C[C@H](COCc1ccccc1)O[C@@H]2C	none (no result: RBBP9 inh, ABHD5 PLIN5 PPI)
O=C1CSC(=S)N1Nc1ccccc1	PRMT1 inh 24 (no result: RBBP9 inh)
COc1cc(O)c2c(c1)OC(c1ccc(O)cc1)CC2=O (configuration not stated)	none
CC[C@@]1(C(=O)OC)N[C@H](CN(C)C(=O)Nc2ccc(F)cc2)[C@@H]2C(=O)N(C)C(=O)[C@@H]21	UHRF1 binding 21 (no result: RBBP9 inh)
NC(=O)COC(=O)CC1CC2CCC1C2 (configuration not stated)	UHRF1 binding 21
CNC(=O)COC(=O)c1cc(SC)ccc1Cl	UHRF1 binding 26
O=C(O)C1=C(C(=O)O)C2C=CC1C2	UHRF1 binding 33 (no result: RBBP9 inh)
CC(C)(C)S(=O)N1Cc2cc(C(=O)O)nc(-c3cccc(-c4cc5ccccc5o4)c3)c2[C@H]1CCO (some centres not stated)	none (no result: RBBP9 inh)
COc1ccc(CC(=O)N2N=C(C)CC2(O)c2cccnc2)cc1 (configuration not stated)	none
O=C(NNc1nc2cc3c(cc2s1)OCO3)c1ccc(F)cc1	PRMT1 inh 23
S=c1nc(-c2cccc(Cl)c2)[nH][nH]1	none
N#CCC(=O)N/N=C/c1cc(-c2ccccc2)n(-c2ccc(Cl)cc2)c1-c1ccccc1	UHRF1 binding 37.9 (no result: ABHD5 PLIN5 PPI)
Cc1cc(Br)c2nc(-c3ccc(F)cc3)c(Cc3cccc(Cl)c3)n2c1	none (no result: RBBP9 inh, ABHD5 PLIN5 PPI)
O=S(=O)(c1cccs1)N1CCCc2nc(-c3ccc(F)cc3)ccc21	none (no result: RBBP9 inh, ABHD5 PLIN5 PPI)
